Published values of several laboratories.
Medium: PAMPA

SMILES	tested at	time	pH	Papp [×10⁻⁶ cm/s]
COc1ccccc1CNC(=O)c1cc(S(=O)(=O)N2CCn3nccc3C2)c(C)n1C				22.9
C=C(CC(=O)OC)C(=O)OCOC(=O)OC(C)C	10 µM	4 h	pH 7.4	> 10
CCCOC(=O)c1ccc(O)cc1	5 µM		pH 7.4	7.04
C=C(CC(=O)OCOC(=O)C(C)(C)C)C(=O)OCOC(=O)C(C)(C)C	10 µM	4 h	pH 7.4	> 10
Cc1[nH]c(C)c(S(=O)(=O)Nc2ccc(C(F)(F)F)c(Cl)c2)c1C(=O)N1CCC(F)(F)C1				7.3
Cc1c(S(=O)(=O)N2CCc3[nH]ncc3C2)cc(C(=O)NCc2cccnc2N2CCCC2)n1C				14.4
CCCCC(CC)COC(=O)c1ccc(O)cc1 (stereo not shown)	5 µM		pH 7.4	1.49
Cc1[nH]c(C)c(S(=O)(=O)Nc2ccc(C(F)(F)F)c(Cl)c2)c1C(=O)N(C)C				11
Cc1c(S(=O)(=O)N2CCc3n[nH]cc3C2)cc(C(=O)NCc2c(F)ccc3cnn(C)c23)n1C				11
CC(C)(C)OC(=O)c1ccc(O)cc1	5 µM		pH 7.4	4.04
C=C(CC(=O)OCc1oc(=O)oc1C)C(=O)OCc1oc(=O)oc1C	10 µM	4 h		~15
CCCCCCCOC(=O)c1ccc(O)cc1	5 µM		pH 7.4	1.9
C=C(CC(=O)OCc1oc(=O)oc1C)C(=O)OC	10 µM	4 h		~15
Cc1c(S(=O)(=O)N2CCn3cncc3C2)cc(C(=O)NCc2c(F)ccnc2N2CCCC2)n1C				19.1
C=C(CC(=O)OCOC(=O)OC(C)C)C(=O)OC	10 µM	4 h	pH 7.4	> 10
CCCCCCCCOC(=O)c1ccc(O)cc1	5 µM		pH 7.4	0.73
